Source: PubChem
TRPC4 potent: TRPC4 (mouse) allosteric potentiation; HEK293 TRPC4beta/mu-opioid, DAMGO EC20, Fluo-4 Ca2+ flux; active compounds read high; hit rate 0.42% among 310,000; Q9QUQ5; B-score at 10 µM; AID 2227;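 active means B-score of calcium response area above 5 SD of library B-scores, with initial fluorescence ratio within 5 SD of library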;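 further: B-score of integrated fluorescence ratio over time as area under calcium response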
Target sequence (Q9QUQ5 whole entry, looked up): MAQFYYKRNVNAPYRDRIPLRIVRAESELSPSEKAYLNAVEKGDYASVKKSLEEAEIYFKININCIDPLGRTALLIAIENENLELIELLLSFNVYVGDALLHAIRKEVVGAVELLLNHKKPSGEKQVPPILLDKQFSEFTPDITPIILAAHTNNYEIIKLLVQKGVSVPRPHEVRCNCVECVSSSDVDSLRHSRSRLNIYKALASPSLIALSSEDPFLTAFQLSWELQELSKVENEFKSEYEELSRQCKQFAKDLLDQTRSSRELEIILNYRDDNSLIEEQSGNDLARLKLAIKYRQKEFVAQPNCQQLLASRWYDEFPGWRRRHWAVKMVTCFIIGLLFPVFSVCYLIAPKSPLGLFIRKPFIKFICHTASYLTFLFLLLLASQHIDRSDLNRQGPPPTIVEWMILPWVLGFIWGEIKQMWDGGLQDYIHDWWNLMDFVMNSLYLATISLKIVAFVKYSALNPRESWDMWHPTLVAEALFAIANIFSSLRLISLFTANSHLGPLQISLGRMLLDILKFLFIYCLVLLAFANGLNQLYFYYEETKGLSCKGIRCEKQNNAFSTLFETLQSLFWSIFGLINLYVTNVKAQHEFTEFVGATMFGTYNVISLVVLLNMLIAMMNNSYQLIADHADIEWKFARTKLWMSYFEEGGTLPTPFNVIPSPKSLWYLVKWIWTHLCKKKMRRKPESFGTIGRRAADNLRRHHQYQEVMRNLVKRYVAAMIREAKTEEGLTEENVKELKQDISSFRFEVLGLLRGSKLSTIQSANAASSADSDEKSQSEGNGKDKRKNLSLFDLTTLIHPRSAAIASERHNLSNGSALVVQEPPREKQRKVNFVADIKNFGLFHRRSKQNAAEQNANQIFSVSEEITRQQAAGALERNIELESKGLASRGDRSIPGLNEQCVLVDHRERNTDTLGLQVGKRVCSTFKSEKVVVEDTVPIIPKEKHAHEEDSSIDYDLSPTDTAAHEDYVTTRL
TRPC4 block: blocks the mouse TRPC4 cation channel; HEK293 TRPC4beta/mu-opioid, DAMGO-evoked Fluo4 calcium flux; active compounds read low; B-score at 10 µM; hit rate 0.39% among 300,000; AID 2247;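 active means B-score over 3 SD under the library average, no early fluorescence shift, positive overall ratio signal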
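System: stable TRPC4beta/mu-opioid receptor HEK293 cells; Dosing: single-point compound dosing; Measured by: Fluo4 Ca2+ flux fluorescence; Read-out basis: per-well B score of integrated baseline-normalized Fluo4 ratio.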
TRPC6 act: mouse TRPC6 channel activation | Q61143 | HEK293-TRPC6 membrane potential dye fluorescence; active compounds read high | B-score at 10 µM | hit rate 0.13% among 310,000;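 active means B-score of the integrated fluorescence ratio above library mean plus 3 SD, and starting fluorescence ratio within library mean plus 5 SD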;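 further: higher score means more depolarization so channel activation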
TRPC4 act: TRPC4 (mouse) channel activation; Q9QUQ5; HEK293 TRPC4beta/mu-opioid, Fluo4 calcium fluorescence; active compounds read high; B-score at 10 µM; hit rate 0.49% among 310,000; AID 2237;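 active means B-score above 5 SD of library B-scores, and initial fluorescence ratio not above library mean plus 5 SD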;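 further: positive B-score marks a calcium rise read as TRPC4 activation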
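Test system: HEK293 cells stably co-expressing mouse TRPC4beta and mu-opioid receptor | Schedule: Fluo4 dye loading 45 min at room temperature, 110 s recording | Measured by: Kinetic Fluo4 calcium fluorescence, 5 s baseline at 1 Hz | Evaluation: B score of integrated ratio | Controls: Buffer (low) and maximal DAMGO (high)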
TRPC6 inhibitor: blocks the mouse TRPC6 cation channel. HEK293-TRPC6, membrane potential dye, ACh-evoked depolarization; active compounds read low. hit rate 1.1% among 310,000. Q61143. B-score at 10 µM;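 active means B-score under library mean minus 3 SD, initial fluorescence not abnormally high, positive integrated signal ratio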;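 further: B-score derived from integrated fluorescence ratio over the kinetic read; more negative B-score means stronger inhibition of depolarization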
TRPC4 sel inh 2: second selectivity test of TRPC6 inhibitors: effect on mouse TRPC4; shares compounds with TRPC6 inhibitor; HEK293 TRPC4/MOR, membrane potential dye fluorescence; channel activated by saturating DAMGO dose; inhibition, % at 10 µM; hit rate 42% among 920; AID 2776;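 active means compounds whose fluorescence signal differed from control wells by over 3 SD, either direction, in both duplicate plates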
TRPC4 spec: selectivity of TRPC6 inhibitors: effect on mouse TRPC4. shares compounds with TRPC6 inhibitor. HEK293 TRPC4/mu-opioid, membrane potential fluorescence. activity change, negative = inhibition, % at 10 µM. hit rate 61% among 920. AID 2777;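 active means rise or fall in signal beyond 3 SD of buffer-only wells in both replicate plates, either sign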;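 further: integrated kinetic ratio of fluorescence range over baseline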
HEK293 MPD ctr 2-1: second counter-screen for TRPC6 inhibitors: parental HEK293 cells. shares compounds with TRPC6 inhibitor. parental HEK293 membrane potential dye fluorescence; maximal acetylcholine challenge after compound addition. signal change vs control, % at 10 µM. hit rate 31% among 920. AID 2779;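 active means membrane potential signal moving either way by over 3 SD of the maximum-effect control, in both duplicate plates, meaning non-specific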
HEK293 MPD ctr-1: parental HEK293 nonspecific activity of TRPC6 inhibitors | shares compounds with TRPC6 inhibitor | parental HEK293 membrane potential dye fluorescence | membrane potential signal change, % at 10 µM | hit rate 60% among 920 | AID 2780;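 active means membrane potential signal shifting up or down by more than 3 SD of buffer-only wells, on both duplicate plates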
HEK293 MPD ctr-2: checks TRPC6 modulator effects in parental HEK293 cells; hit rate 51% among 2,400; shares compounds with TRPC6 inhibitor; membrane potential signal change, % at 10 µM; membrane potential dye fluorescence;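 active means membrane potential signal moves up or down beyond 5 SD from buffer-only wells, on both duplicate plates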
HEK293 MPD ctr 2-2: parental HEK293 nonspecific activity of TRPC6 modulators, second screen | shares compounds with TRPC6 inhibitor | membrane potential dye fluorescence; after compound, maximal acetylcholine stimulation | inhibition, % at 10 µM | hit rate 14% among 2,400 | AID 488926;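 active means membrane potential signal drops by more than 5 SD from the mean control signal, in both duplicate plates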;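 further: plate controls were acetylcholine ECmax control wells for no effect and buffer only wells for full effect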
TRPC4 ctr mod: mouse TRPC4 off-target activity of TRPC6 modulators; percent change from control (negative = decrease, positive = increase), % at 10 µM; AID 488927; hit rate 69% among 2,400; HEK293 TRPC4/mu-opioid, membrane potential fluorescence; shares compounds with TRPC6 inhibitor;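 active means membrane potential signal moved up or down beyond 5 SD of buffer control wells, in both duplicate plates, actives on both sides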;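 further: plate controls were assay buffer wells for no effect and DAMGO maximal-effect wells for full effect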
TRPC4/MOR inh 2: second check of whether TRPC6 modulators also affect mouse TRPC4; hit rate 55% among 2,400; inhibition, % at 10 µM; AID 488928; shares compounds with TRPC6 inhibitor; HEK293 TRPC4/mu-opioid, membrane potential dye fluorescence; stimulated with maximal-effect DAMGO;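 active means drop in membrane potential signal beyond 5 SD of the control wells in both duplicate plates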;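 further: TRPC4 counter screen for TRPC6 hits run under conditions tuned for TRPC6 not TRPC4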
TRPC6 block conf: confirmation of mouse TRPC6 inhibitors. shares compounds with TRPC6 inhibitor. inhibition, % at 10 µM. AID 488960. hit rate 43% among 3,300. HEK293-TRPC6, membrane potential dye, ACh-evoked depolarization;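 active means fluorescence ratio falls more than 5 SD below the full-stimulation control mean, in both duplicate runs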;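 further: integrated fluorescence ratio of peak minus minimum over baseline after agonist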
TRPC6 act conf: confirmation of mouse TRPC6 activators. HEK293-TRPC6 membrane potential dye fluorescence, FDSS. hit rate 11% among 2,800. shares compounds with TRPC6 inhibitor. activation, % at 10 µM;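 active means ratio signal rise beyond 5 SD above unstimulated control wells' mean, seen in both duplicate runs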;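 further: plate controls were buffer EC0 wells for no effect and acetylcholine ECmax response for full effect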
* marks the source's active call; other numbers are inactive results. This is a sample that favours compounds with a hit; in the whole collection about 2.3% have one here.

For COC(=O)[C@H]1C[C@H]1[C@@H](NC(=O)c1ccc[nH]1)c1ccccc1 the results were TRPC4 potent inactive, TRPC4 block inactive, TRPC6 act inactive, TRPC4 act inactive and TRPC6 inhibitor inactive.
`CN1CCN(Cc2ccc(Sc3ccc(Cl)cc3)c([N+](=O)[O-])c2)CC1` gave TRPC4 potent inactive, TRPC4 block inactive, TRPC6 act inactive, TRPC4 act inactive, TRPC6 inhibitor -6.5*, HEK293 MPD ctr-2 inactive, HEK293 MPD ctr 2-2 inactive, TRPC4 ctr mod -14%*, TRPC4/MOR inh 2 52%*, TRPC6 block conf 44%* and TRPC6 act conf inactive.
Screening O=C(NNc1ccc(C(F)(F)F)cc1[N+](=O)[O-])c1ccc(NS(=O)(=O)c2ccc(F)cc2)cc1 returned TRPC4 potent inactive, TRPC4 block inactive, TRPC6 act inactive, TRPC4 act inactive, TRPC6 inhibitor -5.4*, HEK293 MPD ctr-2 -112%*, HEK293 MPD ctr 2-2 inactive, TRPC4 ctr mod -26%*, TRPC4/MOR inh 2 62%*, TRPC6 block conf 64%* and TRPC6 act conf inactive.
For O=c1[nH]ncc(N2CCCC2)c1Cl the results were TRPC4 potent inactive, TRPC4 block inactive, TRPC6 act inactive, TRPC4 act inactive and TRPC6 inhibitor inactive.
For CC[n+]1c(/C=C/N(C)c2ccccc2)oc2ccc(F)cc21 the results were TRPC4 potent inactive, TRPC4 block inactive, TRPC6 act inactive, TRPC4 act inactive and TRPC6 inhibitor inactive.
`COCCn1c(SCC(=O)N2CCOCC2)nc2ccccc2c1=O` gave TRPC4 potent inactive, TRPC4 block inactive, TRPC6 act inactive, TRPC4 act inactive and TRPC6 inhibitor inactive.
`COC(=O)C1CCN(C2=C(NS(=O)(=O)c3ccc(Cl)cc3)C(=O)c3ccccc3C2=O)CC1` gave TRPC4 potent inactive, TRPC4 block inactive, TRPC6 act inactive, TRPC4 act inactive, TRPC6 inhibitor -6.9*, TRPC4 sel inh 2 80%*, TRPC4 spec -18%*, HEK293 MPD ctr 2-1 inactive, HEK293 MPD ctr-1 -250%*, TRPC6 block conf inactive and TRPC6 act conf inactive.
`CCOc1ccc(-c2nc(CSCC(=O)NC3CC3)c(C)o2)cc1` gave TRPC4 potent inactive, TRPC4 block inactive, TRPC6 act inactive, TRPC4 act inactive and TRPC6 inhibitor inactive.
`Cc1ccc(-n2nc(C(N)=O)nc2-c2ccccc2)cc1` gave TRPC4 potent inactive, TRPC4 block inactive, TRPC6 act inactive, TRPC4 act inactive and TRPC6 inhibitor inactive.
COc1cccc2c(Cl)c(CC=C(Cl)Cl)c(C)nc12 was read as TRPC4 potent inactive, TRPC4 block inactive, TRPC6 act inactive, TRPC4 act inactive and TRPC6 inhibitor inactive.
`O=C(Nc1ccc2c(c1)N(S(=O)(=O)c1cccs1)CCC2)c1c(F)cccc1Cl` gave TRPC4 potent inactive, TRPC4 block inactive, TRPC6 act inactive, TRPC4 act inactive and TRPC6 inhibitor inactive.
Screening CN1CCCc2cc(C=O)ccc21 returned TRPC4 potent inactive, TRPC4 block inactive, TRPC6 act inactive, TRPC4 act inactive, TRPC6 inhibitor -7.9*, TRPC4 sel inh 2 inactive, TRPC4 spec -8.7%*, HEK293 MPD ctr 2-1 inactive, HEK293 MPD ctr-1 inactive, TRPC6 block conf inactive and TRPC6 act conf inactive.
For Cc1ccc(C)c(N2CCN(CCCNC(=O)Cn3cc4c(n3)CCC(C)C4)CC2)c1 (stereo not given) the results were TRPC4 potent inactive, TRPC4 block inactive, TRPC6 act 14*, TRPC4 act inactive, TRPC6 inhibitor inactive, HEK293 MPD ctr-2 94%*, HEK293 MPD ctr 2-2 inactive, TRPC4 ctr mod 16%*, TRPC4/MOR inh 2 62%*, TRPC6 block conf inactive and TRPC6 act conf inactive.
Screening Cc1c(C)n(CCN(C)C)c2ccc(C(=O)OCCN(C)C)cc12 returned TRPC4 potent inactive, TRPC4 block inactive, TRPC6 act inactive, TRPC4 act inactive, TRPC6 inhibitor -7.1*, HEK293 MPD ctr-2 -153%*, HEK293 MPD ctr 2-2 inactive, TRPC4 ctr mod -32%*, TRPC4/MOR inh 2 75%*, TRPC6 block conf 56%* and TRPC6 act conf inactive.
Screening CS(=O)(=O)N1CCC(C(=O)Nc2ccc(F)cc2F)CC1 returned TRPC4 potent inactive, TRPC4 block inactive, TRPC6 act inactive, TRPC4 act inactive, TRPC6 inhibitor -6.3*, HEK293 MPD ctr-2 inactive, HEK293 MPD ctr 2-2 inactive, TRPC4 ctr mod 12%*, TRPC4/MOR inh 2 inactive and TRPC6 block conf inactive.
`Cc1cccc(-c2n[nH]c(=S)n2Cc2ccccc2)c1` gave TRPC4 potent inactive, TRPC4 block inactive, TRPC6 act inactive, TRPC4 act inactive and TRPC6 inhibitor inactive.
